High-throughput results as filed in PubChem.
A selection: hits, their analogues and other compounds. The true share with any hit is near 3.6%.
EBNA-1 inhibitor: EBNA-1 DNA-binding inhibitors, primary screen, biochemical, fluorescence polarization; inhibition, % at 14.8 µM; hit rate 0.34% among 300,000; AID 1950, 2009; in the data active means inhibition above about 28%
ZTA counter: blocks Epstein-Barr virus ZTA, an EBNA-1 counter-screen. P03206. ZTA-DNA binding, fluorescence polarization. inhibition, % at 11 µM. hit rate 0.15% among 320,000; in the data active means inhibition above about 33%
Target sequence (P03206 whole entry, looked up): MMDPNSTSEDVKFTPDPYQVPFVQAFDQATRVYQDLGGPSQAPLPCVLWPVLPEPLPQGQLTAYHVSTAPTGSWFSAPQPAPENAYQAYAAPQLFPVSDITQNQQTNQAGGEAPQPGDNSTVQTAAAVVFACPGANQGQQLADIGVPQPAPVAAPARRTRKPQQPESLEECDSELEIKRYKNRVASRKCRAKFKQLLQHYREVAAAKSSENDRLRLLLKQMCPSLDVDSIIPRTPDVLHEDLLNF
NS3 helicase inh: inhibitors of HCV NS3 helicase, primary screen, biochemical, Cy5 molecular beacon fluorescence. NS3 helicase DNA unwinding. hit rate 0.56% among 290,000. inhibition, % at 10.9 µM. AID 1800, 2009. Hepatitis C virus NS3 helicase;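 active means inhibition above the mean of all tested compounds plus 3 SD, set per campaign, cut at about 35% in these data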;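 further: 0% = DMSO wells and 100% = thioflavine S control wells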
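Material: hepatitis C virus NS3 helicase domain fragment enzyme; measured by: Cy5 fluorescence, 0 and 60 min reads; control set: DMSO and thioflavine S; incubation: 60 min unwinding reaction at 25 °C after ATP addition; read-out basis: % inhibition from 60/0 min fluorescence ratio, DMSO 0%, thioflavine S 100%; repeats: singlicate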
FGF22 binding: binders of human FGF22 protein, primary screen, FGF22 synaptogenesis inhibitor project, biophysical, thermal shift, single point. recombinant FGF22 thermal shift, SYPRO orange fluorescence; percent of sucrose octasulfate shift, DMSO zero. activity (Tm shift, normalised), % at 9.99 µM. hit rate 1.5% among 340,000;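 active means mean Tm shift, scaled 0 neutral to 100 positive control, at about 1.3% or above, every replicate too, limit read from the data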
Target sequence (Q9HCT0 whole entry, looked up): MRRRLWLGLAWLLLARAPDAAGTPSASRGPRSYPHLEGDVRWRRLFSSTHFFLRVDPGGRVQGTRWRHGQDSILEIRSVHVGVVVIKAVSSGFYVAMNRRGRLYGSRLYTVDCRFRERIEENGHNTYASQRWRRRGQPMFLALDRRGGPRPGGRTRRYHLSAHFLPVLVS
NR3A LBD binder: binders of NR3A ligand-binding domain, primary screen, biophysical, differential scanning fluorimetry, uHTS. Tm shift relative to glycine control, % at 25 µM. hit rate 2.5% among 340,000. Glutamate receptor ionotropic, NMDA 3A (GRIN3A) ligand-binding domain. NR3A LBD differential scanning fluorimetry, Tm shift; 0% = protein alone, 100% = glycine-bound protein. AID 1259313, 2017;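 active means melting temperature shift of at least 10% of the positive control shift, at one fixed dose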
FID counter: compounds displacing fluorescent DNA intercalator, primary screen, artefact control for HCV NS3 helicase inhibitor project, biochemical, FID fluorescence | DNA fluorescent intercalator displacement | AID 1845, 2009 | inhibition, % at 7.9 µM | hit rate 0.17% among 290,000; in the data active means inhibition above about 37%;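 further: 0% = vehicle and 100% = reference compound; higher means more ethidium bromide displaced from hairpin DNA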
Active calls of the source: *; / = no result given.

SMILES	EBNA-1 inhibitor	ZTA counter	NS3 helicase inh	FGF22 binding	NR3A LBD binder	FID counter
CCc1c(C)nc(SCC(=O)N2CCN(c3ccccc3)CC2)[nH]c1=O	-6	-13	-1	44*	0	-19
COc1ccc(NC(=O)Nc2ccc3c(c2)[C@H]2C[C@@H](CC(=O)N(C)C)O[C@@H](CO)[C@H]2O3)cc1	/	/	/	0	/	/
C[C@@H]1CCCCO[C@@H](CN(C)Cc2ccc(Cl)c(Cl)c2)[C@@H](C)CN([C@H](C)CO)C(=O)c2cc(NS(C)(=O)=O)ccc2O1	/	/	/	-1	/	/
COc1cccc(/C=C2\SC(=O)NC2=O)c1OCc1ccc(C(=O)O)cc1	8	4	4	/	15*	-21
C[C@@H]1CN([C@@H](C)CO)C(=O)c2cccc(NS(=O)(=O)c3cccs3)c2O[C@H]1CN(C)S(=O)(=O)c1ccccc1	/	/	/	0	/	/
CCOC(=O)[C@@H]1[C@H]2COc3ccccc3[C@@H]2N2C(=O)N(c3ccc(Cl)cc3)C(=O)[C@]12C	-7	-17	-20	44*	0	-34
O=C(N[C@@H]1CC[C@H](CCNC(=O)C2CC2)O[C@@H]1CO)c1ccccn1	/	/	/	0	/	/
O=C(NCCCN1CCOCC1)c1ccc(Br)cc1	-3	6	-2	/	-1	4
O=C(NCc1nnc(SCC(=O)N2CCc3ccccc32)o1)c1ccco1	-3	-17	2	43*	0	3
Cc1cc(C)c(-c2cc(NC(=O)COC(=O)c3ccc(C#N)cc3)n(-c3ccccc3)n2)cc1C	-6	-6	0	0	-21	-8
CCOC(=O)c1c(NC(=O)CNC2CCCCC2)sc(C)c1C	-2	-26	-14	1	13*	0
CC(C)CC#Cc1cnc2c(c1)C(=O)N([C@H](C)CO)C[C@H](C)[C@@H](CN(C)C(=O)c1ccccc1)O2	/	/	/	0	/	/
Cc1nn(Cc2ccccc2)c(C)c1/C=N/NC(=O)CNc1cccc(C(F)(F)F)c1	6	-2	-9	0	13*	-14
CC(=O)c1c(O)cc(C)n(-c2ccc(F)cc2)c1=O	2	6	-4	44*	2	-1
CC1(C)CC(=O)C2=C(C1)NC1=C(C(=O)c3ccccc31)C2c1cccnc1 (configuration not stated)	1	-2	3	44*	-1	-12
CN1C(=O)c2cc(NC(=O)c3ccccc3Cl)ccc2OC[C@H]2O[C@H](CC(=O)NCC(F)(F)F)CC[C@H]21	/	/	/	0	/	/
COc1ccc(CN(C)C[C@@H]2OCCCC[C@H](C)Oc3ccc(NC(=O)Nc4ccc(F)cc4)cc3C(=O)N([C@@H](C)CO)C[C@H]2C)cc1	/	/	/	0	/	/
COCCN(Cc1cc2cc(C)ccc2n2nnnc12)C(=S)Nc1ccc(C)cc1	4	7	-5	1	-2	-1
O=C(C[C@@H]1C=C[C@@H](NS(=O)(=O)c2ccc(F)cc2)[C@H](CO)O1)NC1CCCCC1	/	/	/	0	/	/
Cc1ccc[n+](-c2nc3ccccc3nc2[N-]S(=O)(=O)c2ccccc2)c1	7	-2	-6	0	-2	-7
CN(C)CCCNc1cc(-c2ccccc2)nc2cc(-c3cccc(F)c3)nn12	-5	0	-31	0	-1	40*
CCOC(=O)c1c(N)sc2c1CCC1C(=O)N(C3CCCCC3)C(=O)C21 (configuration not stated)	0	-5	21	/	13*	-14
CN(C)S(=O)(=O)c1ccc(NC(=O)CN2CCC(Cc3ccccc3)CC2)cc1	-7	6	-22	44*	2	16
O=C1Nc2ccccc2SC1c1ccccc1 (configuration not stated)	/	/	2	0	1	-13
COc1ccc(C(=O)O/N=C(\N)c2ccncc2)cc1OC	9	16	6	/	-1	-8
SMILES	EBNA-1 inhibitor	ZTA counter	NS3 helicase inh	FGF22 binding	NR3A LBD binder	FID counter
COc1ccc(Nc2nc(N)c([N+](=O)[O-])c(NCCO)n2)cc1	0	10	-15	0	1	-5
C[C@@H]1CN([C@H](C)CO)C(=O)c2cccc(NC(=O)C3CCOCC3)c2O[C@@H]1CN(C)S(=O)(=O)c1cccs1	/	/	/	0	/	/
CCCNC(=O)N(C)C[C@H]1Oc2ncc(C3=CCCCC3)cc2C(=O)N([C@H](C)CO)C[C@H]1C	/	/	/	0	/	/
COc1ccc(S(=O)(=O)Nc2ccc3c(c2)C(=O)N([C@@H](C)CO)C[C@@H](C)[C@H](CN(C)Cc2ccccc2)O3)cc1	/	/	/	0	/	/
O=C(Nc1cccc(Cl)c1)Nc1ccc2c(c1)OCO2	3	-7	-2	/	33*	20
CN(C(=O)CSc1nc2ccccc2n1CCc1ccccc1)C1CCS(=O)(=O)C1 (configuration not stated)	-10	-5	5	/	14*	-22
CC(CSc1n[nH]c(=S)s1)c1ccccc1 (configuration not stated)	/	/	/	0	-1	/
COc1ccc(-c2noc(CN(C)CCC3CCCCO3)n2)cc1 (configuration not stated)	8	10	10	1	0	-24
O=C(Nc1ccc2oc(-c3ccncc3)nc2c1)c1cccs1	-3	18	-1	/	33*	-8
C[C@@H](NC(=O)C[C@H]1CC[C@H]2[C@@H](COC[C@H](O)CN2C(=O)Nc2cc(Cl)cc(Cl)c2)O1)c1ccccc1	/	/	/	0	/	/
O=C(N/N=C/c1c[nH]c2ccccc12)c1cc(Cl)ccc1O	-15	5	20	/	36*	14
O=C(COC(=O)c1c2c(nc3ccccc13)CCCC2)Nc1ccc2c(c1)OCO2	3	11	-11	/	-1	-12
CC(C)c1ccc(NC(=O)Cn2nnc(C(=O)NCc3ccco3)c2N)cc1	-5	6	5	0	12*	-17
O=C(NCc1ccccc1Cl)c1ccccc1Oc1ccccc1	-10	-3	-6	/	11*	-22
O=C(CN1CCOCC1)N1[C@H](CO)[C@@H]2c3ccccc3NC[C@@H]21	/	/	/	-1	/	/
O=C(CCCCCn1c(=S)[nH]c2cc3c(cc2c1=O)OCO3)N1CCN(C(=O)c2ccco2)CC1	14	14	-1	/	-1	-13
CCc1ccccc1NC1c2ccccc2C(=O)N1c1cc(C)ccn1 (configuration not stated)	-3	-2	-8	0	17*	-6
COc1ccc2c3c([nH]c2c1)[C@H](CO)N(C(=O)C1CCCC1)CC31CN(S(C)(=O)=O)C1	/	/	/	0	/	/
CS(=O)(=O)c1ccc(Cl)c(NC(=O)CCc2ccccc2)c1	-7	-10	3	43*	-2	3
O=C(CSCc1nc2c(nnn2Cc2ccc(F)cc2)c(=O)[nH]1)Nc1c(Cl)cc(Cl)cc1Cl	0	-4	1	43*	-3	3
CCOc1ccc(-c2c(C(=O)N/N=C/c3ccccc3)nnn2-c2nonc2N)cc1	23	-5	6	0	-1	-10
